According to ChEMBL document CHEMBL5036367, “The BASHY Platform Enables the Assembly of a Fluorescent Bortezomib-GV1001 Conjugate” (ACS Med Chem Lett, 2022):

What was measured:
[1] = tested on: HeLa; experiment: Cytotoxicity against human HeLa cells assessed as reduction in cell viability incubated for 24 hrs by MTT assay; format: functional, cell-based
[2] = tested on: HT-29; experiment: Cytotoxicity against human HT-29 cells assessed as reduction in cell viability incubated for 24 hrs by MTT assay; format: functional, cell-based; conditions: HT-29, 24 h
[3] = tested on: HeLa; experiment: Cytotoxicity against oleic acid-induced human HeLa cells assessed as reduction in cell viability incubated for 24 hrs by MTT assay; format: functional, cell-based
[4] = Drug uptake in lysosomes of human HT-29 cells assessed as accumulation in lipid droplets by LysoTracker Red and Nile red staining based confocal microscopic analysis; format: ADME, cell-based
Outline: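 HT-29 cells were imaged by confocal fluorescence microscopy using the compound's own fluorescence. Co-staining was with LysoTracker Deep Red for lysosomes and Nile Red for lipid droplets. Colocalization was expressed as the Pearson's correlation coefficient.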

[5] = Stability of compound in ammonium acetate assessed as half life at pH 7; format: physicochemical

| Drug uptake [4] | half-life [5] | Structure (SMILES) | IC50 [1] | IC50 [2] | IC50 [3] |
| --- | --- | --- | --- | --- | --- |
| – | – | CC(C)C[C@H](NC(=O)[C@H](Cc1ccccc1)NC(=O)c1cnccn1)B(O)O [BORTEZOMIB] | 0.02 µM | 0.0032 µM | > 0.2 µM |
| – | – | COc1ccc2c(c1)O[B-]1([C@H](CC(C)C)NC(=O)[C@@H](Cc3ccccc3)NC(=O)c3cnccn3)OC(=O)C(c3ccccc3)=N[N+]1=C2c1ccccc1 (stereo partly specified) | – | 0.45 µM | – |
| Active | – | CCC1=[N+]2N=C(c3ccccc3)C(=O)O[B-]2(c2ccccc2)Oc2cc(OC)ccc21 (stereo unspecified) | – | – | – |
| – | – | CCc1c2c(nc3ccc(O)cc13)-c1cc3c(c(=O)n1C2)COC(=O)[C@]3(O)CC [7-ETHYL-10-HYDROXYCAMPTOTHECIN] | 0.349 µM | – | > 1 µM |
| Not Active | – | CC[C@H](C)[C@H](NC(=O)[C@H](Cc1ccccc1)NC(=O)[C@H](CCCNC(=N)N)NC(=O)[C@H](CC(C)C)NC(=O)[C@H](CCCNC(=N)N)NC(=O)[C@H](CO)NC(=O)[C@@H](NC(=O)[C@H](CC(C)C)NC(=O)[C@H](CC(C)C)NC(=O)[C@H](C)NC(=O)[C@@H]1CCCN1C(=O)[C@H](CCCNC(=N)N)NC(=O)[C@H](C)NC(=O)[C@@H](N)CCC(=O)O)[C@@H](C)O)C(=O)N1CCC[C@H]1C(=O)N[C@@H](CCCCN)C(=O)N[C@H](CSC1CC(=O)N(CCC(=O)NCCOCCOCCOCCOCCC(=O)NCCC(=O)N2Cc3ccccc3-c3c(nnn3CCOCCOCCOCCOc3ccc4c(c3)O[B-]3([C@@H](CC(C)C)NC(=O)[C@@H](Cc5ccccc5)NC(=O)c5cnccn5)OC(=O)C(c5ccccc5)=N[N+]3=C4c3ccccc3)-c3ccccc32)C1=O)C(=O)O (stereo partly specified) | – | 0.1 µM | – |
| – | – | COc1cccc2c1C(=O)c1c(O)c3c(c(O)c1C2=O)C[C@@](O)(C(=O)CO)C[C@@H]3O[C@H]1C[C@H](N)[C@H](O)[C@H](C)O1 [DOXORUBICIN] | 0.09 µM | – | > 1 µM |
| Active | 13 h | CCC1=[N+]2N=C(c3ccccc3)C(=O)O[B-]2([C@H](CC(C)C)NC(=O)[C@@H](Cc2ccccc2)NC(=O)c2cnccn2)Oc2cc(OC)ccc21 (stereo partly specified) | 0.134 µM | 0.0195 µM | > 0.2 µM |
